From PMC5814546 (Clinical Pharmacokinetics, 2017)

Tests used:
Assay type in all cases: in vivo, human
[1] = Phase I multiple ascending dose study of ALZ-801 capsule and tablet; conditions: plasma; for AUC24: mean ± SD
[2] = Phase I single ascending dose study of ALZ-801 loose-filled capsule; conditions: plasma, ALZ-801 capsule 172 and 300 mg doses
Summary of the method: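 Single fasted oral loose-filled capsules; 172 mg in 36 healthy subjects over 50 y (parallel, randomized 1:1:1), 300 mg in 15 subjects over 50 y. Plasma sampled over 48 h into K3 EDTA on ice, spun 2000g 10 min 4 °C, stored at or below −20 °C. LC-MS assay; non-compartmental analysis; Tmax as median (range).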

[3] = Urine drug recovery, renal clearance and estimate of oral bioavailability; conditions: for Mean Ae / CLr: Cohort D, 24-h urine; for CLr: mean ± SD
Summary of the method: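 Cohort D: 265 mg immediate-release tablet in the fed state (meal 30 min pre-dose), once on day 1, twice daily days 2–6, once on day 7. Urine was collected over 24 h on days 1 and 7 and assayed by LC-MS (LLOQ 30 ng/mL ALZ-801, 100 ng/mL tramiprosate). Renal clearance was calculated as Ae divided by plasma AUC24.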

O=C(O)CCS(=O)(=O)O [NRM5074]
AUC24 ([1]; Day 1, fed, ALZ-801 tablet 265 mg (Cohort D)): 1.81 ± 0.348 µg·h/mL | AUC24 ([1]; Day 7, fed, ALZ-801 tablet 265 mg twice daily (Cohort D)): 5.47 ± 1.03 µg·h/mL | median T max ([1]; days 7 and 14, all dosing regimens): 5 h | T max range ([1]; single oral dose of ALZ-801, day 1): 2 to 16 h | median T max [2]: approximately 5 h | Mean Ae ([3]; Day 1, ALZ-801 tablet 265 mg): 70.8 mg | CLr ([3]; Day 1, ALZ-801 tablet 265 mg): 652 ± 161 mL/min | Mean Ae ([3]; Day 7, ALZ-801 tablet 265 mg): 188.7 mg | CLr ([3]; Day 7, ALZ-801 tablet 265 mg): 575 ± 218 mL/min | mean CLr (range) ([3]; across dosing cohorts and days, Study 2): 500 to 1570 mL/min
